# Measured values as given in ChEMBL document CHEMBL1124134, “Chemical synthesis and biological activities of 5-deazaaminopterin analogues bearing substituent(s) at the 5- and/or 7-position(s)” (J Med Chem, 1988).
# What was measured:
# Dihydrofolate reductase = target: T1, Dihydrofolate reductase (Mus musculus, UniProt P00375); experiment: Inhibitory activity against dihydrofolate reductase (DHFR) of L-1210 cells; type: cell-based
# T1 sequence (P00375 whole entry): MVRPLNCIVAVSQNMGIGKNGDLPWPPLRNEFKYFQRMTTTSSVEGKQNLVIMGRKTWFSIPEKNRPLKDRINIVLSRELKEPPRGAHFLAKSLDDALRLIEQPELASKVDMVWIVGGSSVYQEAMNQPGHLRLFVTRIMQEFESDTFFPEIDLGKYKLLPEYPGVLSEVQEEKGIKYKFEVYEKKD
# L1210 = experiment: Inhibition of cell growth of murine L-1210 cells; type: functional, cell-based; conditions: Mus musculus
# HL-60 [1] = experiment: Compound was evaluated for inhibition of human HL-60 cell growth at 1 (uM) at 24 hr; type: functional
# Outline: (§1)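 HL-60 cells exposed to compound for up to 72 h. Viable cells counted by trypan blue exclusion, with percent growth inhibition read at 1 μM after 24, 48 or 72 h.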
# HL-60 [2] = experiment: Compound was evaluated for inhibition of human HL-60 cell growth at 1 (uM) at 48 hr; type: functional; outline: as §1
# HL-60 [3] = experiment: Compound was evaluated for inhibition of human HL-60 cell growth at 1 (uM) at 72 hr; type: functional; outline: as §1
# HL-60 [4] = experiment: Inhibition of [6-3H]-dUrd incorporation into DNA in HL-60 cells; type: functional; conditions: Homo sapiens, read-out: ED50 (the source's name)
# Outline: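 HL-60 cells preincubated with compound for 40 min, then given [6-3H]dUrd (0.05 μM, 1 μCi/mL) for 30 min at 37 °C, and label incorporated into DNA measured. Five compound concentrations were used, with ED50 from the median-effect equation and plot. For shallow curves, values were given as < or <<.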
# HL-60 [5] = experiment: Median-effective concentration for inhibition of human HL-60 cell growth at 24 h; type: functional; conditions: HL-60, 24 h, read-out: ED50 (the source's name)
# Outline: (§2)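 HL-60 cells exposed to five concentrations of each compound for up to 72 h, with viable cells counted by trypan blue exclusion. ED50 at 24, 48 or 72 h derived by median-effect equation and plot. Where dose-effect curves were shallow, values were assigned with < or << marks.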
# HL-60 [6] = experiment: Median-effective concentration for inhibition of human HL-60 cell growth at 48 h; type: functional; conditions: HL-60, 48 h, read-out: ED50 (the source's name); outline: as §2
# HL-60 [7] = experiment: Median-effective concentration for inhibition of human HL-60 cell growth at 72 h; type: functional; conditions: HL-60, 72 h, read-out: ED50 (the source's name); outline: as §2
Structure (SMILES),Ki (Dihydrofolate reductase),IC50 (L1210),Inhibition (HL-60 [1]),Inhibition (HL-60 [2]),Inhibition (HL-60 [3]),EC50 (HL-60 [4]),EC50 (HL-60 [5]),EC50 (HL-60 [6]),EC50 (HL-60 [7])
Cc1nc2nc(N)nc(N)c2c(-c2ccccc2)c1CNc1ccc(C(=O)NC(CCC(=O)O)C(=O)O)cc1 (stereo unspecified),> 4 pM,18.9 µM,,,,,,,
Nc1nc(N)c2cc(CNc3ccc(C(=O)NC(CCC(=O)O)C(=O)O)cc3)c(-c3ccccc3)nc2n1 (stereo unspecified),> 4 pM,16.9 µM,,,,,,,
Cc1c(CNc2ccc(C(=O)NC(CCC(=O)O)C(=O)O)cc2)c(-c2ccccc2)nc2nc(N)nc(N)c12 (stereo unspecified),> 4 pM,18.9 µM,,,,,,,
Nc1nc(N)c2cc(CNc3ccc(C(=O)NC(CCC(=O)O)C(=O)O)cc3)cnc2n1 (stereo unspecified),,0.02 µM,,,,,,,
Cc1nc2nc(N)nc(N)c2c(C)c1CNc1ccc(C(=O)NC(CCC(=O)O)C(=O)O)cc1 (stereo unspecified),2.01 pM,0.125 µM,10.3%,19.8%,50.8%,568 µM,42 µM,8.2 µM,0.59 µM
Cc1c(CNc2ccc(C(=O)NC(CCC(=O)O)C(=O)O)cc2)cnc2nc(N)nc(N)c12 (stereo unspecified),,0.00011 µM,25.2%,61.1%,92.2%,< 4 µM,2290 µM,0.15 µM,< 0.001 µM
Cc1nc2nc(N)nc(N)c2cc1CNc1ccc(C(=O)NC(CCC(=O)O)C(=O)O)cc1 (stereo unspecified),> 4 pM,0.08 µM,4.7%,32.5%,77.6%,123 µM,144 µM,2 µM,0.011 µM
CN(Cc1cnc2nc(N)nc(N)c2n1)c1ccc(C(=O)N[C@@H](CCC(=O)O)C(=O)O)cc1 [METHOTREXATE],,0.0045 µM,34.2%,64%,87.7%,0.1 µM,609 µM,< 0.05 µM,< 0.05 µM
